Screening results (PubChem BioAssay)
Compounds with a hit are over-represented: about 0.85% of the library has one in this group of screens.
TRPN1 ag: zebrafish TRPN1 (NompC) channel agonism. HEK293 zebrafish TRPN1-YFP, Fluo-8 calcium fluorescence; 100% = response to 87 µM carbachol. actives 0.18% (n = 220,000). activation, % at 3 µM;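 active means activation above its plate's cutoff, the mean activation of test wells on that plate plus 3 SD, cut at about 19% in these data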
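Assay system: Zebrafish TRPN1-YFP in HEK293 cells | Incubation: Dye loading 1 h at 37 °C, then 30 min room temperature | Measured by: Kinetic Fluo-8 fluorescence, ex 470-495, em 515-575 nm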
CRFBP-R2 agonist: agonists of human CRF-binding protein/CRF-R2 receptor complex; HEK293 CRF-R2/CRF-BP, calcium dye fluorescence (FLIPR); percent of saturating CRF peptide response; activation, % at 13.2 µM; actives 0.46% (n = 350,000); AID 588473;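 active means activation of at least 50%, plus an integration ratio under a set limit after plate pattern correction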
V1aR counter: V1a receptor agonism, counter-screen for OXTR agonists; actives 0.25% (n = 320,000); CHO-V1R cells, Fluo-8 calcium fluorescence, agonist mode; 0% DMSO, 100% 3 nM vasopressin; activation, % at 3 µM; AID 2797;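 active means activation above the mean activation of all tested compounds plus 3 SD, per screening run, cut at about 20% in these data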;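 further: signal is peak over basal fluorescence ratio across a 100 second FLIPR read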
OXTR ag: agonists of human oxytocin receptor; AID 2435; actives 0.32% (n = 320,000); CHO-OTR cells, Fluo-8 calcium fluorescence; normalized: DMSO 0%, oxytocin 100%; activation, % at 3 µM;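 active means activation above the mean of all tested compounds plus 3 SD, cutoff set per screening run, cut at about 20% in these data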;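 further: peak over basal fluorescence ratio from a 100 s FLIPR kinetic read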
TRPML3 ag: human mucolipin-3 channel agonism | Q8TDD5 | HEK293 TRPML3-YFP, Fluo-8 calcium fluorescence; 100% = the carbachol control signal | activation, % at 3 µM | AID 1448 | actives 0.29% (n = 220,000);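 active means activation above its plate's cutoff, the mean activation of the plate's test wells plus 3 SD, cut at about 12% in these data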
Target sequence (Q8TDD5 whole entry, looked up): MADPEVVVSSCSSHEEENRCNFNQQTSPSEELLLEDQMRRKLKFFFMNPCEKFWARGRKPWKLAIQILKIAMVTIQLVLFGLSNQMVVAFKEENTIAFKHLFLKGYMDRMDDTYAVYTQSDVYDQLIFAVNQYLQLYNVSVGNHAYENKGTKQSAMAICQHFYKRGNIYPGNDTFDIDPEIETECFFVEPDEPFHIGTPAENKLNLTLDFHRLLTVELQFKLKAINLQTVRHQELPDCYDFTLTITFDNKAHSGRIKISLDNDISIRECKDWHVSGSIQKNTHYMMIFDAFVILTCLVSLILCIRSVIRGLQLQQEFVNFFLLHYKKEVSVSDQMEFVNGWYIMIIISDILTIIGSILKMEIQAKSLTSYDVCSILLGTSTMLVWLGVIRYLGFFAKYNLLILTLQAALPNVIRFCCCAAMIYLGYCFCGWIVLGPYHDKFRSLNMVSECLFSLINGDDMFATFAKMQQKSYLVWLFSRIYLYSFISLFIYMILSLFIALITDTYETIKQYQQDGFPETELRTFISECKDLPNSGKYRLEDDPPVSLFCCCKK
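Test system: TRPML3-YFP stable HEK293 cells. Doses: single point at 3 µM. Incubation: dye loading 1 h 37 °C then 30 min ambient, 125 s read. Signal: Fluo-8 calcium dye fluorescence, ex 470-495, em 515-575 nm. Measure: percent activation from peak-to-basal fluorescence ratio, scaled between DMSO and carbachol.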
OXTR potentiate: human OXTR potentiation | P30559 | CHO-OTR cells, Fluo-8 calcium fluorescence, potentiator mode; 0% = oxytocin EC15, 100% = EC100 | activation, % at 3 µM | actives 0.061% (n = 320,000);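 active means activation above that plate's cutoff, the mean activation of tested compounds plus 3 SD, cut at about 6.6% in these data, passing the limit was not always enough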
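Assay system: CHO-OTR cells, human receptor / Also added: oxytocin at about EC15, sub-maximal agonist stimulus / Dosing: single dose, 3.0 µM nominal final compound concentration / Incubation: 6 min pre-incubation, 100 s read / Technique: Fluo-8 calcium dye fluorescence / Read-out: % activation vs EC15 and EC100 oxytocin / Benchmarks: EC15 oxytocin low, 75 nM oxytocin high / Replicates: singlicate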
OXTR agonist cf: human OXTR agonism, confirmation; shares compounds with OXTR ag; CHO-OTR cells, Fluo-8 calcium fluorescence, agonist; activation, % at 3 µM; actives 20% (n = 390); AID 434963;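 active means mean activation above about 20% derived from the earlier single-dose screen, limit read from the data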;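 further: peak over minimum fluorescence ratio per well during a 100 second FLIPR read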
V1aR counter 3x: activates V1a receptor in oxytocin agonist counter-screen; shares compounds with OXTR ag; CHO-V1R cells, Fluo-8 calcium fluorescence; activation, % at 3 µM; actives 10% (n = 390);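 active means mean activation over triplicate exceeds the hit threshold set in the earlier primary screen, cut at about 20% in these data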;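 further: peak over basal fluorescence ratio within a 100 second read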
Hits are given with their value; i = inactive; nt = no result shown.

SMILES | TRPN1 ag | CRFBP-R2 agonist | V1aR counter | OXTR ag | TRPML3 ag | OXTR potentiate | OXTR agonist cf | V1aR counter 3x
CC(C)N1CC=C2C(C#N)=C(N)C(C#N)(C#N)[C@H](c3ccoc3)[C@H]2C1 | i | nt | i | i | i | i | nt | nt
COc1ccc(/C=C(/NC(=O)c2ccccc2)C(=O)N2CCCC2)cc1OC | nt | i | i | 28 | nt | i | i | i
O=C1C(Cl)=C(NC2CCCCC2)C(=O)N1Cc1ccccc1 | i | i | i | i | i | i | nt | nt
O=C1NCC(c2ccccc2)C1C(=O)N/N=C\c1ccc(-c2ccc(Cl)c(Cl)c2)o1 (configuration not stated) | i | i | i | i | i | i | nt | nt
N#CCCn1nc(-c2ccc(Cl)cc2)cc1Nc1ccccc1NC(=O)C(F)(F)F | i | i | i | 24 | i | i | i | i
Cc1ccc(C(=O)NC(=S)NNC(=O)c2ccccc2O)cc1 | nt | 90 | i | 22 | nt | i | 35 | 30
CC(c1ccccc1)N1CCC(CNC(=S)Nc2cccc(Cl)c2)C1 (configuration not stated) | i | i | i | 22 | i | i | i | i
C#CC[N+](C)(C)CCCCCCCCCC | i | i | i | i | i | i | nt | nt
O=C(CN1CCN(CC(=O)Nc2ccc(OCc3ccccc3)cc2)CC1)Nc1ccc(F)cc1 | i | i | i | 21 | i | i | i | i
CCCCc1ncc(CN2CCC(CC3CCCCO3)(C(=O)OCC)CC2)[nH]1 (configuration not stated) | i | i | i | i | i | i | nt | nt
OCC[C@@H]1C[C@H](O)[C@@H](O)[C@]2(CCCc3ccccc3O2)O1 | nt | i | i | i | nt | i | nt | nt
CN1CCN(C(=S)c2ccc(OCC(=O)Nc3cccc(C(F)(F)F)c3)cc2)CC1 | i | i | i | 20 | i | i | i | i
CCOC(=O)c1c(CSc2ccc(CC)cc2)oc2ccc(O)c(CN(C)C)c12 | nt | i | i | 25 | nt | i | i | i
Cc1ccc(CNC(=O)COC(=O)CCOc2ccc(C)cc2)cc1 | nt | i | i | i | nt | i | nt | nt
CCCOc1ccc(-c2nn(-c3ccccc3)cc2/C=C2\SC(=S)N(C3CCS(=O)(=O)C3)C2=O)cc1 (configuration not stated) | i | i | i | i | i | i | nt | nt
CC(OC(=O)c1cc(S(=O)(=O)N2CCOCC2)ccc1F)C(=O)NC1CCCCC1C (configuration not stated) | nt | i | i | i | nt | i | nt | nt
COc1ccc(-c2csc(NC(=O)c3ccccc3F)n2)cc1 | nt | i | i | i | nt | i | nt | nt
Cc1cc(N2C(=O)C3CCC(c4ccccc4)CC3C2=O)no1 (configuration not stated) | i | i | i | i | i | i | nt | nt
Cc1nc2c(c(=O)c3ccccc3n2C)c(=O)n1C1CCCCCC1 | i | 51 | i | 20 | i | i | i | i
Cc1cc(/C=C(\C#N)C(N)=O)c(C)n1-c1ccc(N2CCOCC2)c([N+](=O)[O-])c1 | i | i | i | 23 | i | i | i | i
COc1ccc(C2SCCN2C(=S)Nc2cccc(Cl)c2)cc1 (configuration not stated) | i | i | i | 23 | i | i | 30 | i
CCCC#Cc1cnc2c(c1)C(=O)N([C@H](C)CO)C[C@@H](C)[C@H](CN(C)S(=O)(=O)c1cccc(OC)c1)O2 | nt | i | nt | nt | nt | nt | nt | nt
NC(=O)CC[C@H](NC(=O)c1ccc(Cl)cc1)C(=O)NNC(=O)COc1cccc(Br)c1 | nt | i | i | i | nt | i | nt | nt
Cc1ccc(NC(=O)CN2C(=O)N/C(=C/c3ccc(N4CCOCC4)cc3)C2=O)cc1 | i | i | i | i | i | i | nt | nt
CCOC(=O)c1cc(C)sc1NC(=O)CN1CCN(C(=O)c2ccco2)CC1 | nt | i | i | 23 | nt | i | i | i
COC1=CC(=Cc2c(N)n3nc(CC(=O)N4CCOCC4)sc3nc2=O)C=C(OC)C1=O | nt | 151 | i | 21 | nt | i | 55 | 97
CCOCCn1c(SCc2ccccc2)nc2c1c(=O)[nH]c(=O)n2C | nt | i | i | i | nt | i | nt | nt
COc1ccc(C(=O)CSc2nnc(CNc3ccc(C)cc3C)o2)cc1 | i | i | i | 25 | i | i | i | i
COc1ccc(/C=C(/NC(=O)c2ccccc2)C(=O)N2CCCCC2)cc1OC | nt | i | i | i | nt | i | nt | nt
